# Laboratory results reported in ChEMBL document CHEMBL1150290, “Novel anti-inflammatory agents based on pyridazinone scaffold; design, synthesis and in vivo activity” (Bioorg Med Chem, 2008).
# What was measured:
# Rattus norvegicus [1] = test: Antiinflammatory activity against carrageenan-induced paw edema in sc dosed Albino rat assessed as inhibition of paw edema volume measured 4 hrs after carrageenan challenge; format: functional
# Method in brief: (§1)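 Rats randomized into groups of six. Edema induced by subplantar injection of 50 µL 2% carrageenan in 0.9% saline. Compounds in DMSO given sc at 5, 10, 15, 20 and 25 µmol/kg, 1 h before carrageenan; controls got DMSO. Paw volume read by water plethysmometer immediately and 4 h after carrageenan. Protection = (Vc − Vd)/Vc × 100. ED50 taken from dose-response curves at 4 h. Means ± SEM.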
# Rattus norvegicus [2] = test: Toxicity in Albino rat assessed as gastric-ulcerogenic effect at 30 uM/kg, po twice daily for 3 days; format: organism-based; conditions: in vivo, 72 h, 30 µM/kg per day
# Method in brief: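 Male albino rats (100–120 g), six per group, fasted 12 h with water ad libitum. Compounds given orally in two equal doses at 0 and 12 h for three successive days, 30 µM/kg per day; controls received 1% gum acacia orally. Rats killed with diethyl ether 6 h after the last dose and stomachs removed. Lesion severity scored on an arbitrary scale as ulcer index; % ulceration = ulcer-bearing animals/total × 100.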
# Rattus norvegicus [3] = test: Antiinflammatory activity in sc dosed Albino rat assessed as protection against carrageenan-induced paw edema measured 4 hrs after carrageenan challenge relative to indomethacin; format: functional
# Rattus norvegicus [4] = test: Antiinflammatory activity in sc dosed Albino rat assessed as protection against carrageenan-induced paw edema measured 4 hrs after carrageenan challenge; format: functional; method in brief: as §1
SMILES,ED50 (Rattus norvegicus [1]),Activity (Rattus norvegicus [2]),Activity (Rattus norvegicus [3]),Activity (Rattus norvegicus [4])
CN1N=C(/C=C/c2ccc3c(c2)OCO3)CCC1=O,34.3 µmol/kg,10%,–,–
O=C1CCC(/C=C/c2ccc(-c3ccccc3)cc2)=NN1,24.6 µmol/kg,10%,–,–
Cc1ccc(-c2cc(C(F)(F)F)nn2-c2ccc(S(N)(=O)=O)cc2)cc1 [CELECOXIB],16.7 µmol/kg,0%,104.23,77.5%
O=C1CCC(CCc2ccc(-c3ccccc3)cc2)=NN1,18.7 µmol/kg,10%,78.17,58.16%
O=C1CCC(/C=C/c2ccc(-c3ccccc3)cc2)=NN1c1ccccc1,38.6 µmol/kg,10%,–,–
CN1N=C(CCc2ccc(-c3ccccc3)cc2)CCC1=O,22.3 µmol/kg,0%,–,–
O=C1CCC(CCc2ccc3c(c2)OCCO3)=NN1,17 µmol/kg,0%,82.28,61.22%
COc1ccc2c(c1)c(CC(=O)O)c(C)n2C(=O)c1ccc(Cl)cc1 [INDOMETHACIN],9.7 µmol/kg,100%,–,74.4%
O=C1CCC(/C=C/c2ccc3c(c2)OCCO3)=NN1,27 µmol/kg,0%,–,–
CN1N=C(/C=C/c2ccc(-c3ccccc3)cc2)CCC1=O,32.4 µmol/kg,20%,–,–
O=C1CCC(/C=C/c2ccc(Oc3ccccc3)cc2)=NN1,28.8 µmol/kg,0%,–,–
